Columns and labels:
[1] = test system: A549; experiment: In vitro concentration required to inhibit the TNF-alpha-induced RANTES production in A549 human lung epithelium cell line; format: functional, cell-based
Method in brief: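 A549 human lung epithelial cells grown in D-MEM with 10% FCS, penicillin/streptomycin and 2 mM glutamine. Cells (4×10⁴/well) pretreated 1 h with compound or vehicle (0.1% DMSO), then stimulated with 100 ng/mL TNF-α for 24 h. RANTES in supernatants measured by quantitative sandwich fluorescent immunoassay.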

[2] = biological target: T1, Inhibitor of nuclear factor kappa-B kinase subunit beta (Homo sapiens, UniProt O14920); experiment: In vitro inhibitory concentration required against recombinant human IkB kinase beta (IKK-beta)
T1 sequence (O14920 whole entry): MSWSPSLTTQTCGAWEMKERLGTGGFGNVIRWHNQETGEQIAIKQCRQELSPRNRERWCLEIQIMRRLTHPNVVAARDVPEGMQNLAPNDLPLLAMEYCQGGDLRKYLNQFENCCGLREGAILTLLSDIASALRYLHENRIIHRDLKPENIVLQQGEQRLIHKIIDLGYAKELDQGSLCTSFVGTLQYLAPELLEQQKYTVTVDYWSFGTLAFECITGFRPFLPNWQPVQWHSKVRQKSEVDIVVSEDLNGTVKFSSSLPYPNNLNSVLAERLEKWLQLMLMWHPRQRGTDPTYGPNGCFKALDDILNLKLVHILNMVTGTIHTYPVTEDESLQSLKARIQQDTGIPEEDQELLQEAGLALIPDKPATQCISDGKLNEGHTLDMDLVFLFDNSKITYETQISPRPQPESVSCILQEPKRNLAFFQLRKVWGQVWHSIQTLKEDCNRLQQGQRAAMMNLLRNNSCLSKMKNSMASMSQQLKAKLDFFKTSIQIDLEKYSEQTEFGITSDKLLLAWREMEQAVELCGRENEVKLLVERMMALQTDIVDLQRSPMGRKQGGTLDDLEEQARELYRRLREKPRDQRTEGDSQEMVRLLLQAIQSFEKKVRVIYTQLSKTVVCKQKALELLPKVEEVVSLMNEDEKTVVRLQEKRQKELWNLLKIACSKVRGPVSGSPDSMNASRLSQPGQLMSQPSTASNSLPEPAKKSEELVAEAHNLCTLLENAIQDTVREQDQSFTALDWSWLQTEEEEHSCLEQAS
Method in brief: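 Recombinant His-tagged human IKK-β from baculovirus-infected insect cells, final […], with biotinylated GST-IκBα(1-54) substrate (final 0.2) in Tris-HCl pH 7.6 buffer with MgCl₂, DTT, Na₃VO₄ and BSA; DMSO final 0.25%. Started with ATP plus [γ-³³P]ATP, 2 h at rt, stopped with EDTA. Substrate captured on streptavidin plates, washed, counted by scintillation.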

[3] = test system: Mus musculus; experiment: In vivo LPS-induced TNF-alpha production in mice after oral administration (60 min pretreatment); format: functional
Method in brief: (§1)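 Eight-week-old female BALB/c mice given 200 (per mouse) LPS ip in saline. Compound dosed ip 30 min before LPS, or po in 10% cremophor/saline 60 min before. Blood taken under pentobarbital anaesthesia 90 min after LPS. Plasma TNFα measured by ELISA; mean of 5 mice per group used to calculate percent reduction versus LPS controls; ED₅₀ reported.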

[4] = test system: Mus musculus; experiment: In vivo LPS-induced TNF-alpha production in mice after ip administration (30 min pretreatment); format: functional; method in brief: as §1
[5] = biological target: Tyrosine-protein kinase SYK (Homo sapiens, UniProt P43405); experiment: Inhibition of human Syk
[6] = biological target: T2, Inhibitor of nuclear factor kappa-B kinase subunit alpha (Homo sapiens, UniProt O15111); experiment: Inhibition of human IKK-alpha kinase
T2 sequence (O15111 whole entry): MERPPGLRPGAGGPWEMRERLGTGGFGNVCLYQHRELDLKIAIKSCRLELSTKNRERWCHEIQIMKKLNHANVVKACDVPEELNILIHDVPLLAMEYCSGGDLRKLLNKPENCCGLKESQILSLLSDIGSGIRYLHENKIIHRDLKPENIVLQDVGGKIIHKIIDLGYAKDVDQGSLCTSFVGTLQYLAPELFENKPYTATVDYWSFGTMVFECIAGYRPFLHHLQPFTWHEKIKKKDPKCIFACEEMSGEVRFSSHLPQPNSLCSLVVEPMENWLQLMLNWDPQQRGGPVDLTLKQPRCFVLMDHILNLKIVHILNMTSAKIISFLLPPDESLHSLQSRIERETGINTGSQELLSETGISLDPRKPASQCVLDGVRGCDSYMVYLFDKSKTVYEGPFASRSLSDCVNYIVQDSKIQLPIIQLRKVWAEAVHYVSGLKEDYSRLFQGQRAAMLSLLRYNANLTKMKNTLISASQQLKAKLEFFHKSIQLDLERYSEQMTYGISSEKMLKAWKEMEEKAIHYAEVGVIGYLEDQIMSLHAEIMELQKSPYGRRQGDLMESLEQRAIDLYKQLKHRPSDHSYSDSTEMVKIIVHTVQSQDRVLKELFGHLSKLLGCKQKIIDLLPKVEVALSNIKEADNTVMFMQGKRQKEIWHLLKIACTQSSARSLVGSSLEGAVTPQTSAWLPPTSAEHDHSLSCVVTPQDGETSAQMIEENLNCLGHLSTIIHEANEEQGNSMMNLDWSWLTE

[7] = biological target: T3, Dual specificity mitogen-activated protein kinase kinase 4 (Homo sapiens, UniProt P45985); experiment: Inhibition of human mitogen-activated protein kinase kinase 4 (MKK4)
T3 sequence (P45985 whole entry): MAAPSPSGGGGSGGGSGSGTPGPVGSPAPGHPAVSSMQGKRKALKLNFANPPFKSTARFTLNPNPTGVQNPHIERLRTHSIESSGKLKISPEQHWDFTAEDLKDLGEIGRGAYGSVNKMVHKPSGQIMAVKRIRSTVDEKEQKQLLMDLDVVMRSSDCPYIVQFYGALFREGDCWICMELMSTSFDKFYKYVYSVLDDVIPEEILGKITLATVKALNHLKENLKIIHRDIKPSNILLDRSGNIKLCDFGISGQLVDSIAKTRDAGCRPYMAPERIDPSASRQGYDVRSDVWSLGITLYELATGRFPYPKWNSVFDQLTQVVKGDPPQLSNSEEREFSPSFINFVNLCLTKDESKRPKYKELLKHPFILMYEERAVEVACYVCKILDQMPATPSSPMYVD

[8] = test system: HEK293; experiment: In vitro inhibition of NF-kappaB-Luciferase in HEK293 cell line; format: functional, cell-based; conditions: Homo sapiens
[9] = biological target: T2, Inhibitor of nuclear factor kappa-B kinase subunit alpha; experiment: Inhibition of human IKK-alpha
[10] = species: Mus musculus; experiment: In vitro inhibition of IgE in mouse B-cells; format: functional, cell-based
[11] = test system: Jurkat; experiment: In vitro inhibition of anti-CD3/anti-CD28-I induced IL-2 release in Jurkat T-cells; format: functional, cell-based; conditions: Homo sapiens
[12] = test system: PBMC; experiment: In vitro inhibition TNF-alpha release in human Peripheral blood mononuclear cells (PBMC); format: functional, cell-based

| IC50 [1] | IC50 [2] | SMILES | further results |
| --- | --- | --- | --- |
| 35 µM | 0.6 µM | N#Cc1c(-c2cccc(NC(=O)CC(N)C(=O)O)c2)cc(-c2ccccc2O)nc1N (stereo not drawn) |  |
| > 50 µM | > 20 µM | CN(C)c1ccc(-c2cc(-c3ccccc3O)nc(N)c2C#N)cc1 |  |
| > 50 µM | 0.7 µM | N#Cc1c(-c2ccc(C(=O)O)cc2)cc(-c2ccccc2O)nc1N |  |
| > 50 µM | 2.5 µM | N#Cc1c(-c2cccc(C(=O)O)c2)cc(-c2ccccc2O)nc1N |  |
| > 50 µM | 0.7 µM | N#Cc1c(-c2ccccc2C(=O)O)cc(-c2ccccc2O)nc1N |  |
| > 50 µM | 1.7 µM | N#Cc1c(-c2cccc(NC(=O)C(O)CCC(=O)O)c2)cc(-c2cc(F)ccc2O)nc1N (stereo not drawn) |  |
| > 50 µM | 1 µM | N#Cc1c(-c2ccc(NC(=O)CCN3CCCCC3)cc2)cc(-c2ccccc2O)nc1N |  |
| 5 µM | 2.5 µM | N#Cc1c(-c2ccc(N3CCCCC3)c(NC(=O)CCN3CCCCC3)c2)cc(-c2ccccc2O)nc1N |  |
| > 50 µM | 20 µM | N#Cc1c(-c2cccc(N)c2)cc(-c2ccccc2O)nc1N |  |
| 15 µM | 3 µM | N#Cc1c(-c2cccc(NC(=O)CN3CCCCC3)c2)cc(-c2ccccc2O)nc1N |  |
| > 50 µM | 0.5 µM | N#Cc1c(-c2ccc(NC(=O)CCCC(=O)O)cc2)cc(-c2ccccc2O)nc1N |  |
| > 50 µM | > 20 µM | Cc1c(-c2ccccc2O)nc(N)c(C#N)c1-c1cccc(NC(=O)C(O)CCC(=O)O)c1 (stereo not drawn) |  |
| 15 µM | 0.6 µM | N#Cc1c(-c2cccc(NC(=O)C(N)CC(=O)O)c2)cc(-c2ccccc2O)nc1N (stereo not drawn) |  |
| 8 µM | 1.5 µM | N#Cc1c(-c2cccc(NC(=O)C3CCC(=O)O3)c2)cc(-c2ccccc2O)nc1N (stereo not drawn) | ED50 [3]: > 30 mg/kg; IC50 [8]: 8 µM; IC50 [5]: > 20 µM; IC50 [9]: > 20 µM; IC50 [10]: 0.35 µM; IC50 [11]: 15 µM; ED50 [4]: 10 mg/kg; IC50 [12]: 10 µM; IC50 [7]: > 20 µM |

Further lines, the compound ahead of its results:

| SMILES | IC50 [1] | IC50 [2] | further results |
| --- | --- | --- | --- |
| N#Cc1c(-c2cccc(NC(=O)C(O)CCC(=O)O)c2)cc(-c2ccc(O)cc2)nc1N (stereo not drawn) | > 50 µM | > 20 µM |  |
| N#Cc1c(-c2cccc(NC(=O)CCCC(=O)O)c2)cc(-c2ccccc2O)nc1N | > 50 µM | 1.4 µM |  |
| N#Cc1c(-c2cccc(NC(=O)C(O)CCC(=O)[O-])c2)cc(-c2ccccc2O)nc1N.[Na+] (stereo not drawn) | 20 µM | 0.9 µM | ED50 [3]: 18.7 mg/kg; ED50 [4]: 1.3 mg/kg |
| N#Cc1c(-c2cccc(NC(=O)C(O)CCC(=O)O)c2)cc(-c2cc(Cl)ccc2O)nc1N (stereo not drawn) | > 50 µM | 5.5 µM |  |
| CN(C)c1ccc(-c2cc(-c3ccccc3O)nc(N)c2C#N)cc1NC(=O)CCN1CCCCC1.Cl | 8 µM | 0.8 µM | ED50 [4]: 0.6 mg/kg |
| COCC(=O)Nc1cccc(-c2cc(-c3ccccc3O)nc(N)c2C#N)c1 | > 50 µM | 1.4 µM |  |
| N#Cc1c(-c2ccc(C(=O)NCCN3CCCCC3)cc2)cc(-c2ccccc2O)nc1N | > 50 µM | 0.6 µM |  |
| CCN(CC)c1nc(-c2ccccc2O)cc(-c2cccc(NC(=O)CCN3CCCCC3)c2)c1C#N |  | > 20 µM |  |
| COc1cccc(O)c1-c1cc(-c2cccc(NC(=O)C(O)CCC(=O)O)c2)c(C#N)c(N)n1 (stereo not drawn) | > 50 µM | 2 µM |  |
| COc1ccccc1-c1cc(-c2cccc(NC(=O)C(O)CCC(=O)O)c2)c(C#N)c(N)n1 (stereo not drawn) | > 50 µM | > 20 µM |  |
| N#Cc1c(-c2cccc(C(=O)NCCN3CCCCC3)c2)cc(-c2ccccc2O)nc1N | 15 µM | 1.8 µM |  |
| N#Cc1c(-c2cccc(NC(=O)C(O)CCC(=O)O)c2)cc(-c2ccccc2)nc1N (stereo not drawn) | > 50 µM | > 20 µM |  |
| COc1ccc(O)c(-c2cc(-c3cccc(NC(=O)C(O)CCC(=O)O)c3)c(C#N)c(N)n2)c1 (stereo not drawn) | > 50 µM | 5.3 µM |  |
| N#Cc1c(-c2cccc(NC(=O)CCN3CCCCC3)c2)cc(-c2ccccc2O)nc1O | > 50 µM | > 20 µM |  |
| N#Cc1c(-c2ccccc2C(=O)NCCN2CCCCC2)cc(-c2ccccc2O)nc1N | 6 µM | 0.5 µM |  |
| N#Cc1c(-c2cccc(NC(=O)CCN3CCCCC3)c2)cc(-c2cccc(O)c2)nc1N | 10 µM | > 20 µM |  |
| N#Cc1c(-c2cccc(NC(=O)CCN3CCCCC3)c2)cc(-c2ccccc2O)nc1N | 7 µM | 0.6 µM | ED50 [3]: 2 mg/kg; IC50 [5]: > 20 µM; IC50 [6]: 20 µM; ED50 [4]: < 0.03 mg/kg; IC50 [7]: > 20 µM |
| CC(=O)Nc1nc(-c2ccccc2O)cc(-c2cccc(NC(=O)CCN3CCCCC3)c2)c1C#N | 30 µM | 15 µM |  |
| Cl.N#Cc1c(-c2ccc(N3CCCC3)c(NC(=O)CCN3CCCCC3)c2)cc(-c2ccccc2O)nc1N | 0.8 µM | 1 µM | ED50 [3]: 10.1 mg/kg; ED50 [4]: 0.8 mg/kg |
| N#Cc1c(-c2ccc([N+](=O)[O-])cc2)cc(-c2ccccc2O)nc1N | > 50 µM | > 20 µM |  |
| Cc1cccc(O)c1-c1cc(-c2cccc(NC(=O)C(O)CCC(=O)O)c2)c(C#N)c(N)n1 (stereo not drawn) | > 50 µM | > 20 µM |  |
